Laboratory results from publication PMC6828636 (European Journal of Drug Metabolism and Pharmacokinetics, 2019).
Where two headings read alike, the source gives them in different places.

Assays:
CYP1A2 = biological target: T1, CYP1A2 (Homo sapiens, UniProt P05177); experiment: biochemical; format: in vitro ADME; settings: read-out: IC50, CYP1A2; human liver microsomes; substrate phenacetin
T1 sequence (P05177 1-516): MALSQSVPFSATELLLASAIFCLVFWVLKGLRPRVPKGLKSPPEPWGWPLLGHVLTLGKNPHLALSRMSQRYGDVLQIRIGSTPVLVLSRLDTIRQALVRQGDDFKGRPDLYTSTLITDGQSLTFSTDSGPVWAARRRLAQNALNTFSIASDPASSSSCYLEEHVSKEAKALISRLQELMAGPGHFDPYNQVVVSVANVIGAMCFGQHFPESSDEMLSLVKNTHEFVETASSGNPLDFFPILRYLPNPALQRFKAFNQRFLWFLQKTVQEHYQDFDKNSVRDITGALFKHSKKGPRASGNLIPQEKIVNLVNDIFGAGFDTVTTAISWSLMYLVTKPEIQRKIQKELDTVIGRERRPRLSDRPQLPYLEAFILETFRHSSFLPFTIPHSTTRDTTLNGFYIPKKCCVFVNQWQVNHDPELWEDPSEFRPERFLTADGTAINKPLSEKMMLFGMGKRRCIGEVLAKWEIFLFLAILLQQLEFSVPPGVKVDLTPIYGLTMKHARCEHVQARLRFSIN

[1] = Clinical plasma and intestinal concentrations of darolutamide; design: species or system human
UGT1A9 = UGT1A9 (Homo sapiens, UniProt O60656); experiment: UGT1A9 inhibition in human liver microsomes; format: in vitro ADME
Chain of UGT1A9 (O60656 26-530): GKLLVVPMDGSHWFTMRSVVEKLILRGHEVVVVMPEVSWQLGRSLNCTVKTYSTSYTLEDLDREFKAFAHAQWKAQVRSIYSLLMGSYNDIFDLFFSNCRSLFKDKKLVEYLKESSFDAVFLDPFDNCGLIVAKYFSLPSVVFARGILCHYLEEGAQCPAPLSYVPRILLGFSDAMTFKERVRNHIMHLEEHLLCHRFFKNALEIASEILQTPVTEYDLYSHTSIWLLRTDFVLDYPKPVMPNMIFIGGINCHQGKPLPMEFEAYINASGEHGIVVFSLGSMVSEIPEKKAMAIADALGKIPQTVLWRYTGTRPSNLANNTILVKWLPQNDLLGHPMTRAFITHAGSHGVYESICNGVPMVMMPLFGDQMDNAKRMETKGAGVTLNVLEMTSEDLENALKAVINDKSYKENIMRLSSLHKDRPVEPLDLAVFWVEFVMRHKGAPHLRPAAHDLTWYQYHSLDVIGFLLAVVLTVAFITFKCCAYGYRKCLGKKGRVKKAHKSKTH
How it was run: (§1)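 Glucuronidation of UGT-selective substrates was measured in human liver microsomes with and without test compound, using a rank-order approach. Standard inhibitors for each isoform were incubated in parallel as positive controls.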

UGT1A1 = biological target: T2, UGT1A1 (Homo sapiens, UniProt P22309); experiment: UGT1A1 inhibition in human liver microsomes; format: in vitro ADME; settings: read-out: IC50, UGT1A1, substrate estradiol
T2 sequence (P22309 26-533): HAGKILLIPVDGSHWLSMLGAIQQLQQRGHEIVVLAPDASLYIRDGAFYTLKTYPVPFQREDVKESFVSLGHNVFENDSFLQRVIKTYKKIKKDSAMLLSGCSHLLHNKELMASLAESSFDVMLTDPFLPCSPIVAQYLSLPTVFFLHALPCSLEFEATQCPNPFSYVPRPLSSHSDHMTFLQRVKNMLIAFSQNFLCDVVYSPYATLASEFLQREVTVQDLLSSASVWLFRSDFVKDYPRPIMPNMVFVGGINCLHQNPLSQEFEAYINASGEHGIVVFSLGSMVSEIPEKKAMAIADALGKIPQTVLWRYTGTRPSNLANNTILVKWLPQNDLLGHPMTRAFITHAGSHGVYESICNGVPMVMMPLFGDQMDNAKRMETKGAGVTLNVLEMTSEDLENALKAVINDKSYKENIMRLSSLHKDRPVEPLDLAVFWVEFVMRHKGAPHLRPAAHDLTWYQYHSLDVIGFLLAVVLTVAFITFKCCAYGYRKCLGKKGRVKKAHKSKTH
How it was run: as §1

CYP2C19 = CYP2C19 (Homo sapiens, UniProt P33261); experiment: CYP2C19 inhibition in human liver microsomes; format: in vitro ADME; settings: read-out: IC50, CYP2C19; human liver microsomes; substrate S-mephenytoin
Chain of CYP2C19 (P33261 whole entry, canonical isoform): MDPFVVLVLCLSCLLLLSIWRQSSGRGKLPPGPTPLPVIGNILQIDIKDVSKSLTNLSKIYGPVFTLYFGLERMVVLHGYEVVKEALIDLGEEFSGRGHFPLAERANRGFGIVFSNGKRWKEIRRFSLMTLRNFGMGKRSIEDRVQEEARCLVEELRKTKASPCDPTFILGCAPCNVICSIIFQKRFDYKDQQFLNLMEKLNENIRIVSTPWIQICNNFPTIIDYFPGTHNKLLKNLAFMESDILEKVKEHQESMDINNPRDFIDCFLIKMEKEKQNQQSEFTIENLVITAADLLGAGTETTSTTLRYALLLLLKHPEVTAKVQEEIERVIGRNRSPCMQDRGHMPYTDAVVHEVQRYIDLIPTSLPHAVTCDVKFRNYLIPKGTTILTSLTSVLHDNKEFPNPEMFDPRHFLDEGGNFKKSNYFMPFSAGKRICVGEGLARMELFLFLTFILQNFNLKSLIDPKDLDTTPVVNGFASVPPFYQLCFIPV
How it was run: (§2)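 Pooled human liver microsomes were incubated with standard CYP-selective substrates, with and without test compound at 0.03–100 μM. Standard selective inhibitors for each isoform ran in parallel as positive controls. Read-out was IC50. For CYP3A4 only, time-dependent inhibition was also tested after 30 min preincubation, using midazolam and testosterone as substrates.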

CYP3A4 = CYP3A4 (Homo sapiens, UniProt P08684); experiment: CYP3A4 inhibition in human liver microsomes; format: in vitro ADME; settings: human liver microsomes
Chain of CYP3A4 (P08684 whole entry): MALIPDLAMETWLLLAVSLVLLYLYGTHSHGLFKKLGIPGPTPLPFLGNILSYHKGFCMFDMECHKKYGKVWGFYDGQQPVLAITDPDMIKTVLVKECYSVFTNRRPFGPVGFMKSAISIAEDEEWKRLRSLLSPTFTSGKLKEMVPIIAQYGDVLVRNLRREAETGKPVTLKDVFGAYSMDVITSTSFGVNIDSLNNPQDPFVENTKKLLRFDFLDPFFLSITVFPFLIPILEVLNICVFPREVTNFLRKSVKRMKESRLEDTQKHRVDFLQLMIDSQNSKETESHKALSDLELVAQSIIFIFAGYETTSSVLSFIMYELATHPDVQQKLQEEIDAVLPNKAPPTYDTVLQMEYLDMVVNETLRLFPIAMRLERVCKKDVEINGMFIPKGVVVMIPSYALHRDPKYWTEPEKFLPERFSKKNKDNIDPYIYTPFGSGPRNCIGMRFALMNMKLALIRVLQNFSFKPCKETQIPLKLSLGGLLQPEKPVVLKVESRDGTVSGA
How it was run: as §2

CYP2A6 = biological target: T3, CYP2A6 (Homo sapiens, UniProt P11509); experiment: CYP2A6 inhibition in human liver microsomes; format: in vitro ADME; settings: read-out: IC50, CYP2A6; human liver microsomes; substrate coumarin
T3 sequence (P11509 1-494): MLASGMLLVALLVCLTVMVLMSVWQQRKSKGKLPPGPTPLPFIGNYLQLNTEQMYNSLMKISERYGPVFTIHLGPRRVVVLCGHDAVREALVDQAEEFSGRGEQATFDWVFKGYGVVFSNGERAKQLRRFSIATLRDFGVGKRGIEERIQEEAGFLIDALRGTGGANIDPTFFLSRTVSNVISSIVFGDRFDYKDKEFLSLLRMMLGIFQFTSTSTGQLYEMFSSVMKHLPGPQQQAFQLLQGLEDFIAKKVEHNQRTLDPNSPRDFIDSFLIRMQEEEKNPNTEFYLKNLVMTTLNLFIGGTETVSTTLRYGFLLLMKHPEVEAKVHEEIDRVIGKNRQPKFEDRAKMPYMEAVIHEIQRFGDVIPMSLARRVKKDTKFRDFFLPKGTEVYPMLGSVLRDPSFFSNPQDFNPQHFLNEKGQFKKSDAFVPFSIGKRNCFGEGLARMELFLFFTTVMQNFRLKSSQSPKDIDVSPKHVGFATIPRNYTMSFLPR
How it was run: as §2

CYP2D6 = CYP2D6 (Homo sapiens, UniProt P10635); experiment: CYP2D6 inhibition in human liver microsomes; format: in vitro ADME; settings: read-out: IC50, CYP2D6; human liver microsomes; substrate dextromethorphan
Chain of CYP2D6 (P10635 whole entry): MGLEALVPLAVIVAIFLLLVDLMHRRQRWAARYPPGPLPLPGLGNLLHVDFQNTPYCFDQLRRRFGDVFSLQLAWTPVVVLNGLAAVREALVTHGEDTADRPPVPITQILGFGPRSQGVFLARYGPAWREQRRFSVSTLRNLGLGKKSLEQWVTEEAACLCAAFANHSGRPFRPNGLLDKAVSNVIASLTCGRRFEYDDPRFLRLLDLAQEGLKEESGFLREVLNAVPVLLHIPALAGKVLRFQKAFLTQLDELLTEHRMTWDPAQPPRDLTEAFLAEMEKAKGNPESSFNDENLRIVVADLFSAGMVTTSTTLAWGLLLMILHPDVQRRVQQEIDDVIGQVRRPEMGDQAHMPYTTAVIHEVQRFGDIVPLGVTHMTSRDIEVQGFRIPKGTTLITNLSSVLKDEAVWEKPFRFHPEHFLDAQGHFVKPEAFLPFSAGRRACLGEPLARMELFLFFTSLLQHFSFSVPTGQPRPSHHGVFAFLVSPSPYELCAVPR
How it was run: as §2

CYP2C8 = biological target: T4, CYP2C8 (Homo sapiens, UniProt P10632); experiment: CYP2C8 inhibition in human liver microsomes; format: in vitro ADME; settings: read-out: IC50, CYP2C8; human liver microsomes; substrate amodiaquine
T4 sequence (P10632 1-490): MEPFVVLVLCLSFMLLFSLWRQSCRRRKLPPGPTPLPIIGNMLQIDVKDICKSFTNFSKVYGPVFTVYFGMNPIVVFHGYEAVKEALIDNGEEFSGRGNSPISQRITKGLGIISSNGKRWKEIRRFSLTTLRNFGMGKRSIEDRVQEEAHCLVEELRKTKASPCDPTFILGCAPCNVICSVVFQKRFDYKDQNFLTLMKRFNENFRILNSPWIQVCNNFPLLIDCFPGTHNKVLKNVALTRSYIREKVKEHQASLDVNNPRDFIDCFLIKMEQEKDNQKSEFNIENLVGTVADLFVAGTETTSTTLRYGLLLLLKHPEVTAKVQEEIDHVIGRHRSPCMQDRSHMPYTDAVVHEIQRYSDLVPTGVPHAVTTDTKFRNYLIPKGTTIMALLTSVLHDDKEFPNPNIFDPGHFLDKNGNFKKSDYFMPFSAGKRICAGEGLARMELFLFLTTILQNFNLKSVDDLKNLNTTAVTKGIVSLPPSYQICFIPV
How it was run: as §2

CYP2B6 = biological target: T5, CYP2B6 (Homo sapiens, UniProt P20813); experiment: biochemical; format: in vitro ADME; settings: read-out: IC50, CYP2B6; human liver microsomes; substrate bupropion
T5 sequence (P20813 1-491): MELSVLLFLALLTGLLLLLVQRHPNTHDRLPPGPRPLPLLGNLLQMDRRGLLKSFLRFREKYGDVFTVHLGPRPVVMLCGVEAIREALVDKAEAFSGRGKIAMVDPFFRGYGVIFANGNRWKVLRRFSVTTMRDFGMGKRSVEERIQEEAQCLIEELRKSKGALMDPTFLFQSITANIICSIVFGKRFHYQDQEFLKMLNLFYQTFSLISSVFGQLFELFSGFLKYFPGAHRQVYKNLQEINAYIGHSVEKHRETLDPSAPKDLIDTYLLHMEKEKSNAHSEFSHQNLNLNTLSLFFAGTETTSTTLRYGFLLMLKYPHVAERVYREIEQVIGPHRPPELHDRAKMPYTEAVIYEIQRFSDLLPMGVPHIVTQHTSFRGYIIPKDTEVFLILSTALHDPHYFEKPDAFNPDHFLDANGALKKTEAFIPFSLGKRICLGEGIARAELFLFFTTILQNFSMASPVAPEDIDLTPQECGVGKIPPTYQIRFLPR

CYP2C9 = CYP2C9 (Homo sapiens, UniProt P11712); experiment: CYP2C9 inhibition in human liver microsomes; format: in vitro ADME; settings: read-out: IC50, CYP2C9; human liver microsomes; substrate diclofenac
Chain of CYP2C9 (P11712 whole entry): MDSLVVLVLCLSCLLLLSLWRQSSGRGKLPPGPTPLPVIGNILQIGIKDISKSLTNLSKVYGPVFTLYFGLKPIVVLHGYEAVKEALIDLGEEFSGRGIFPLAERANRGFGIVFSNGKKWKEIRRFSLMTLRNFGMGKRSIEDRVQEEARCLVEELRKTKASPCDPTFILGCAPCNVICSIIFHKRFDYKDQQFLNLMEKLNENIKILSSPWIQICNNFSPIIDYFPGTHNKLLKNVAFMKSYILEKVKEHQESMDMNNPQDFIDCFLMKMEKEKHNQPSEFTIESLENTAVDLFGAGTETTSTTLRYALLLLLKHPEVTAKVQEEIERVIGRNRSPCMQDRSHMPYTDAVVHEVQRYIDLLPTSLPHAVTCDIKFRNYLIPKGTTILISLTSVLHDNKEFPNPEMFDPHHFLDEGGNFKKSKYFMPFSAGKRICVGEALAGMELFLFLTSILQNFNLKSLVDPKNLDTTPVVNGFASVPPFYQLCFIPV
How it was run: as §2

CYP2E1 = CYP2E1 (Homo sapiens, UniProt P05181); experiment: CYP2E1 inhibition in human liver microsomes; format: in vitro ADME; settings: read-out: IC50, CYP2E1; human liver microsomes; substrate chlorzoxazone
Chain of CYP2E1 (P05181 whole entry): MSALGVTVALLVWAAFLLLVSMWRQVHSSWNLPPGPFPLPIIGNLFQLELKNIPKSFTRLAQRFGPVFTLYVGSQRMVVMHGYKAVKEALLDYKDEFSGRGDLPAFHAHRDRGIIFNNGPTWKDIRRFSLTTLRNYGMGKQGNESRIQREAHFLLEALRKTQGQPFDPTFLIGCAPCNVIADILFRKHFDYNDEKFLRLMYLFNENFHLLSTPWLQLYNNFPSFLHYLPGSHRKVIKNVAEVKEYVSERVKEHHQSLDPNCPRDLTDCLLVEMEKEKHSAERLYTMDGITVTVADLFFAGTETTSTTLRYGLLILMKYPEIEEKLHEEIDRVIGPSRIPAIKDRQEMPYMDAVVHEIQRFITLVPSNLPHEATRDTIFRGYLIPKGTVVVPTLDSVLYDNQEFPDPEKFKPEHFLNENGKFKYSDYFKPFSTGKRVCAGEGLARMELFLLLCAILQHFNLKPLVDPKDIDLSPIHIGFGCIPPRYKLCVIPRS
How it was run: as §2

[2] = format: in vivo, human; settings: healthy male volunteers
[3] = Phase I study: darolutamide effect on rosuvastatin pharmacokinetics; format: in vivo, human
[4] = cited from earlier work
[5] = read-out: IC50, CYP3A4 (with pre-incubation), substrate midazolam, 30 min pre-incubation
[6] = read-out: IC50, CYP3A4 (with pre-incubation), substrate testosterone, 30 min pre-incubation
[7] = read-out: IC50, CYP3A4, substrate midazolam
[8] = read-out: IC50, CYP3A4, substrate testosterone
[9] = midazolam 1 mg and dabigatran etexilate 75 mg cocktail, darolutamide 600 mg

Row | Structure (SMILES) | IC50 (CYP1A2) | plasma concentration of unbound drug [1] | IC50 (UGT1A1) | IC50 (CYP2C19) | IC50 (CYP3A4; [5]) | IC50 (CYP3A4; [6]) | IC50 (CYP3A4; [7]) | IC50 (CYP3A4; [8]) | IC50 (CYP2A6) | IC50 (CYP2D6) | IC50 (CYP2C8) | IC50 (CYP2B6) | IC50 (CYP2C9) | IC50 (CYP2E1) | tmax in the presence and absence of darolutamide [2] | t½ in the presence and absence of darolutamide [2] | reduction in Cmax with co-administered darolutamide versus alone [2, 9] | other results
1 | C[C@@H](Cn1ccc(-c2ccc(C#N)c(Cl)c2)n1)NC(=O)c1cc([C@@H](C)O)[nH]n1 [(S,R)-darolutamide] | > 50 µM | < 600 nM | 26.5 µM | 46.7 µM | > 50 µM | > 50 µM | > 50 µM | > 50 µM | > 50 µM | > 50 µM | 36.2 µM | > 50 µM | 22.6 µM | > 50 µM |  |  |  | IC50 (UGT1A9; read-out: IC50, UGT1A9, substrate propofol): 12.5 µM; Ki (UGT1A9; read-out: Ki, UGT1A9): 6.32 µM
2 | C[C@H](O)c1cc(C(=O)N[C@@H](C)Cn2ccc(-c3ccc(C#N)c(Cl)c3)n2)n[nH]1 [(S,S)-darolutamide] | > 50 µM | < 600 nM | 31.7 µM | > 50 µM | > 50 µM | > 50 µM | > 50 µM | > 50 µM | > 50 µM | 40.2 µM | 46.3 µM | > 50 µM | > 50 µM | > 50 µM |  |  |  | 
3 | Cc1ncc2n1-c1ccc(Cl)cc1C(c1ccccc1F)=NC2 [midazolam] |  |  |  |  |  |  |  |  |  |  |  |  |  |  | comparable | comparable | ~32% | 
4 | [H]/N=C(/N)c1ccc(NCc2nc3cc(C(=O)N(CCC(=O)O)c4ccccn4)ccc3n2C)cc1 [non-conjugated dabigatran, dabigatran] |  |  |  |  |  |  |  |  |  |  |  |  |  |  | comparable | comparable | 16% | reduction in AUC with co-administered darolutamide versus alone [2, 9]: 9%
5 | CC(C)c1nc(N(C)S(C)(=O)=O)nc(-c2ccc(F)cc2)c1/C=C/[C@@H](O)C[C@@H](O)CC(=O)O [rosuvastatin] |  |  |  |  |  |  |  |  |  |  |  |  |  |  |  |  |  | effect of darolutamide comedication on t½ ([3]; healthy subjects): did not affect; increase in rosuvastatin exposure with darolutamide ([3]; healthy subjects, rosuvastatin 5 mg, darolutamide 600 mg twice daily): approximately fivefold; observed exposure as % of the reported fasted AUC(0–24) ([3]; human, in vivo): 34%; incidence of treatment-emergent AEs, alone versus with concomitant darolutamide ([3]; single doses of rosuvastatin 5 mg): similar; fraction absorbed (fa) [4]: 0.5; AUC(0–24) ([4]; single dose of 5 mg rosuvastatin, healthy subjects, fasted condition): 19.2 ng·h/mL
